Reference: ChEMBL document CHEMBL1926568, “Synthesis, biological evaluation and mechanistic studies of totarol amino alcohol derivatives as potential antimalarial agents” (Bioorg Med Chem, 2012)
pIC50: −log10 of the molar value. Activity calls are given as the source filed them. The calls are words filed in the database; no cut-off is given here.

Columns and labels:
Plasmodium falciparum [1] = assay: Antiplasmodial activity against chloroquine-sensitive Plasmodium falciparum D10 after 48 hrs by lactate dehydrogenase assay; assay type: functional, organism-based; settings: D10, 48 h
How it was run: (§1)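 P. falciparum D10 (CQ-sensitive) and K1 (CQ-resistant) kept in continuous in vitro culture, synchronized with 5% D-sorbitol at ring stage when needed; growth read by parasite lactate dehydrogenase assay; each compound run in duplicate on two separate occasions.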

[2] = Selectivity index, ratio of IC50 for CHO cells to IC50 for chloroquine-sensitive Plasmodium falciparum D10; assay type: toxicity, cell-based; settings: hamster, CHO cells (cytotoxicity) versus Plasmodium falciparum D10; read-out: Ratio IC50
Plasmodium falciparum [3] = assay: Resistance index, ratio of IC50 for chloroquine-resistant Plasmodium falciparum K1 to IC50 for chloroquine-sensitive Plasmodium falciparum D10; assay type: functional
How it was run: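 Resistance index computed as IC50 (K1)/IC50 (D10), both from the pLDH assay, each run in duplicate on two separate occasions.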

Plasmodium falciparum [4] = assay: Antiplasmodial activity against chloroquine-resistant Plasmodium falciparum K1 after 48 hrs by lactate dehydrogenase assay; assay type: functional, organism-based; settings: K1, 48 h; how it was run: as §1
CHO = assay: Cytotoxicity against CHO cells after 48 hrs by MTT assay; assay type: cell-based; settings: Cricetulus griseus
How it was run: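 CHO cells in DMEM:Ham's (1:1) with 10% heat-inactivated FCS and gentamicin, 37 °C, 5% CO2; 1×10^4 cells/well seeded 24 h, then serial dilutions from DMSO stocks (100–0.01 µg/ml) for 48 h, with medium and DMSO controls.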

[5] = Selectivity index, ratio of IC50 for CHO cells to IC50 for chloroquine-resistant Plasmodium falciparum K1; assay type: toxicity, cell-based; settings: hamster, CHO cells (cytotoxicity) versus Plasmodium falciparum K1; read-out: Ratio IC50
Erythrocyte [6] = assay: Induction of [3H]-chloroquine accumulation in erythrocytes infected with chloroquine-resistant Plasmodium falciparum K1 trophozoites at 1 ug/ml pre-incubated for 15 mins before exposure to [3H]-chloroquine measured after 1 hr by liquid scintillation counting relative to control; assay type: functional, cell-based
How it was run: (§2)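 Synchronized K1-infected erythrocytes at trophozoite stage (1% hematocrit, 5% parasitemia) preincubated with test compound 15 min at 37 °C, then 4 nM 3H-CQ for 1 h at 37 °C; cells spun through dibutylphthalate, pellet digested and counted by liquid scintillation; accumulation expressed relative to untreated control; verapamil 5 µM positive control.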

[7] = Cytotoxicity in un-parasitized erythrocytes assessed as morphological changes at 6.25 ug/ml after 48 hrs by phase contrast microscopy; assay type: cell-based; settings: erythrocyte
How it was run: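 Unparasitized erythrocytes (hematocrit 2%) held 48 h with 6.25 µg/ml compound (diluted from 100 µg/ml stocks), then fixed with 1% glutaraldehyde in paraformaldehyde; cell shape of 20 µl samples examined by phase-contrast light microscopy at ×1000.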

Plasmodium falciparum [8] = assay: Antiplasmodial activity against Plasmodium falciparum schizonts assessed as parasitemia at IC50 concentration treated until all schizonts had burst and invasion was assumed to have occurred by Giemsa staining-based microscopy (reference value: 8.83%); assay type: functional
Plasmodium falciparum [9] = assay: Antiplasmodial activity against Plasmodium falciparum schizonts assessed as change in parasitemia at IC50 concentration treated until all schizonts had burst and invasion was assumed to have occurred by Giemsa staining-based microscopy relative to control; assay type: functional
Erythrocyte [10] = assay: Induction of [3H]-chloroquine accumulation in erythrocytes infected with chloroquine-resistant Plasmodium falciparum K1 trophozoites at 5 uM pre-incubated for 15 mins before exposure to [3H]-chloroquine measured after 1 hr by liquid scintillation counting relative to control; assay type: functional; how it was run: as §2

Structure (SMILES): Oc1cccc2ccccc12 [1-NAPHTHOL]
- pIC50 (Plasmodium falciparum [1]): 4.25

Structure (SMILES): CC(C)c1c(OCC(O)CN2CCOCC2)ccc2c1CC[C@H]1C(C)(C)CCC[C@]21C (mixture of isomers)
- selectivity ratio [2]: 2.7
- Ratio IC50 (Plasmodium falciparum [3]): 0.27
- pIC50 (Plasmodium falciparum [1]): 5.68
- pIC50 (Plasmodium falciparum [4]): 6.25
- pIC50 (CHO): 5.25
- selectivity ratio [5]: 10

Structure (SMILES): CC(C)c1c(OCC(O)CN2CCN(C)CC2)ccc2c1CC[C@H]1C(C)(C)CCC[C@]21C (stereo partly specified)
- selectivity ratio [2]: 2.7
- Ratio IC50 (Plasmodium falciparum [3]): 1.03
- pIC50 (Plasmodium falciparum [1]): 5.87
- pIC50 (Plasmodium falciparum [4]): 5.86
- pIC50 (CHO): 5.43
- Activity (Erythrocyte [6]): Active
- Activity [7]: Toxic
- selectivity ratio [5]: 2.7

Structure (SMILES): OC(CNCc1ccccc1)COc1ccc2ccccc2c1 (racemic)
- selectivity ratio [2]: 18.2
- Ratio IC50 (Plasmodium falciparum [3]): 2
- pIC50 (Plasmodium falciparum [1]): 5.17
- pIC50 (Plasmodium falciparum [4]): 4.87
- pIC50 (CHO): 3.91
- selectivity ratio [5]: 9.1

Structure (SMILES): CC(C)c1c(O)ccc2c1CC[C@H]1C(C)(C)CCC[C@]21C [TOTAROL]
- selectivity ratio [2]: 14.5
- Ratio IC50 (Plasmodium falciparum [3]): 0.99
- pIC50 (Plasmodium falciparum [1]): 4.93
- pIC50 (Plasmodium falciparum [4]): 4.93
- pIC50 (CHO): 3.77
- selectivity ratio [5]: 14.6

Structure (SMILES): c1ccc(OCC2CO2)cc1 (stereo unspecified)
- pIC50 (Plasmodium falciparum [1]): 4.11

Structure (SMILES): CC(C)NCC(O)COc1ccc2c(c1C(C)C)CC[C@H]1C(C)(C)CCC[C@]21C (stereo partly specified)
- Activity (Plasmodium falciparum [8]): 5.43%
- selectivity ratio [2]: 1.2
- Ratio IC50 (Plasmodium falciparum [3]): 0.14
- pIC50 (Plasmodium falciparum [1]): 5.98
- pIC50 (Plasmodium falciparum [4]): 6.77
- Activity (Plasmodium falciparum [9]): -3.4%
- pIC50 (CHO): 5.89
- Activity [7]: Non-toxic
- selectivity ratio [5]: 8.7

Structure (SMILES): c1ccc2c(OCC3CO3)cccc2c1 (stereo unspecified)
- pIC50 (Plasmodium falciparum [1]): < 4.00

Structure (SMILES): CC(C)c1c(OCC(O)CN2C(=O)c3ccccc3C2=O)ccc2c1CC[C@H]1C(C)(C)CCC[C@]21C (stereo partly specified)
- Ratio IC50 (Plasmodium falciparum [3]): 5.06
- pIC50 (Plasmodium falciparum [1]): 5.02
- pIC50 (Plasmodium falciparum [4]): 4.32

Structure (SMILES): OC(COc1cccc2ccccc12)CN1CCN(c2ccccc2Cl)CC1 (racemic)
- pIC50 (Plasmodium falciparum [1]): < 4.00

Structure (SMILES): CC(C)c1c(OCC(O)CNCc2ccccc2)ccc2c1CC[C@H]1C(C)(C)CCC[C@]21C (stereo partly specified)
- Activity (Plasmodium falciparum [8]): 8.31%
- selectivity ratio [2]: 2.2
- Ratio IC50 (Plasmodium falciparum [3]): 0.1
- pIC50 (Plasmodium falciparum [1]): 5.19
- pIC50 (Plasmodium falciparum [4]): 6.19
- Activity (Plasmodium falciparum [9]): -0.52%
- pIC50 (CHO): 4.84
- Activity [7]: Non-toxic
- selectivity ratio [5]: 22.3

Structure (SMILES): CC(C)c1c(OCC(O)CN2CCN(c3ccnc4cc(Cl)ccc34)CC2)ccc2c1CC[C@H]1C(C)(C)CCC[C@]21C (single isomer, unassigned)
- selectivity ratio [2]: 67.3
- Ratio IC50 (Plasmodium falciparum [3]): 0.64
- pIC50 (Plasmodium falciparum [1]): 5.85
- pIC50 (Plasmodium falciparum [4]): 6.03
- pIC50 (CHO): 4.03
- selectivity ratio [5]: > 100

Structure (SMILES): OC(CNCc1ccccc1)COc1cccc2ccccc12 (racemic)
- Activity (Plasmodium falciparum [8]): 10.24%
- selectivity ratio [2]: 1.6
- Ratio IC50 (Plasmodium falciparum [3]): 0.14
- pIC50 (Plasmodium falciparum [1]): 5.29
- pIC50 (Plasmodium falciparum [4]): 6.14
- Activity (Plasmodium falciparum [9]): 1.41%
- pIC50 (CHO): 5.08
- selectivity ratio [5]: 11.2

Structure (SMILES): CC(C)c1c(OCC(O)CN2CCN(c3ccccc3Cl)CC2)ccc2c1CC[C@H]1C(C)(C)CCC[C@]21C (single isomer, unassigned)
- selectivity ratio [2]: 57.3
- Ratio IC50 (Plasmodium falciparum [3]): 0.23
- pIC50 (Plasmodium falciparum [1]): 5.49
- pIC50 (Plasmodium falciparum [4]): 6.03
- pIC50 (CHO): 3.73
- selectivity ratio [5]: 207

Structure (SMILES): CN1CCN(CC(O)COc2ccc3ccccc3c2)CC1 (racemic)
- selectivity ratio [2]: 3.5
- Ratio IC50 (Plasmodium falciparum [3]): 0.19
- pIC50 (Plasmodium falciparum [1]): 4.37
- pIC50 (Plasmodium falciparum [4]): 5.09
- pIC50 (CHO): 3.83
- selectivity ratio [5]: 18.1

Structure (SMILES): CC(C)c1c(OCC2CO2)ccc2c1CC[C@H]1C(C)(C)CCC[C@]21C (stereo partly specified)
- Ratio IC50 (Plasmodium falciparum [3]): 1.36
- pIC50 (Plasmodium falciparum [1]): 4.99
- pIC50 (Plasmodium falciparum [4]): 4.85

Structure (SMILES): CC(C)c1c(OCC(O)CN2CCN(c3ccccc3)CC2)ccc2c1CC[C@H]1C(C)(C)CCC[C@]21C (stereo partly specified)
- selectivity ratio [2]: 41.2
- Ratio IC50 (Plasmodium falciparum [3]): 0.71
- pIC50 (Plasmodium falciparum [1]): 5.59
- pIC50 (Plasmodium falciparum [4]): 5.74
- pIC50 (CHO): 3.98
- selectivity ratio [5]: 58.1

Structure (SMILES): Oc1ccccc1 [PHENOL]
- pIC50 (Plasmodium falciparum [1]): < 4.00

Structure (SMILES): CCOc1ccccc1N1CCN(CC(O)COc2ccc3c(c2C(C)C)CC[C@H]2C(C)(C)CCC[C@]32C)CC1 (stereo partly specified)
- selectivity ratio [2]: 113
- Ratio IC50 (Plasmodium falciparum [3]): 0.62
- pIC50 (Plasmodium falciparum [1]): 5.79
- pIC50 (Plasmodium falciparum [4]): 6.00
- pIC50 (CHO): 3.74
- selectivity ratio [5]: 181

Structure (SMILES): Oc1ccc2ccccc2c1 [BETANAPHTHOL]
- pIC50 (Plasmodium falciparum [1]): < 4.00

Structure (SMILES): CN1CCN(CC(O)COc2ccccc2)CC1 (racemic)
- pIC50 (Plasmodium falciparum [1]): < 4.00

Structure (SMILES): CC(C)NCC(O)COc1cccc2ccccc12 (racemic) [PROPRANOLOL]
- Activity (Plasmodium falciparum [8]): 5.35%
- Activity (Plasmodium falciparum [9]): -3.48%

Structure (SMILES): CN1CCN(CC(O)COc2cccc3ccccc23)CC1 (racemic)
- selectivity ratio [2]: 6.2
- Ratio IC50 (Plasmodium falciparum [3]): 0.17
- pIC50 (Plasmodium falciparum [1]): 4.38
- pIC50 (Plasmodium falciparum [4]): 5.14
- pIC50 (CHO): 3.58
- selectivity ratio [5]: 36.1

Structure (SMILES): CCN(CC)CC(O)COc1ccc2c(c1C(C)C)CC[C@H]1C(C)(C)CCC[C@]21C (stereo partly specified)
- selectivity ratio [2]: 12.7
- Ratio IC50 (Plasmodium falciparum [3]): 1.04
- pIC50 (Plasmodium falciparum [1]): 6.21
- pIC50 (Plasmodium falciparum [4]): 6.20
- pIC50 (CHO): 5.11
- selectivity ratio [5]: 12.2

Structure (SMILES): COc1ccc(CCN(C)CCCC(C#N)(c2ccc(OC)c(OC)c2)C(C)C)cc1OC (stereo unspecified)
- fold change (FC) (Erythrocyte [10]): >3

Structure (SMILES): CC(C)c1c(OCC(O)CN2CCCCC2)ccc2c1CC[C@H]1C(C)(C)CCC[C@]21C (stereo partly specified)
- selectivity ratio [2]: 2.8
- Ratio IC50 (Plasmodium falciparum [3]): 0.7
- pIC50 (Plasmodium falciparum [1]): 5.97
- pIC50 (Plasmodium falciparum [4]): 6.12
- pIC50 (CHO): 5.52
- selectivity ratio [5]: 4
